One may read the EC90 as the concentration needed for an effect of 90%. Broadly, the CC50 is the concentration at which the toxic effect on the cells reaches its halfway point. The term EC50 denotes the concentration needed to bring the measured effect to its halfway point.

Each structure is given as a SMILES string. Active and inactive are the calls of the source. The rule behind the calls is not given here. Where only a bound is given, the exact number is not on record here.

Series [1] can be described thus: Selectivity index, ratio of CC50 for cytotoxicity against human HepG2 2.2.15 cells to EC90 for antiviral activity against Hepatitis B virus ayw1 infected in human HepG2 2.2.15 cells. The series is classed as toxicity, cell-based. An outline of the steps: (§1)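 HepG2 2.2.15 cells seeded at 1.5 × 10^4 cells/well in DMEM with 2% FBS, 380 μg/mL G418 and glutamine, using interior wells only. After 16-24 h, the medium was replaced with serial compound dilutions in triplicate, refreshed at day 3. At day 6, pronase-treated supernatant HBV DNA was measured by TaqMan qPCR against a standard curve (EC50/EC90). MTS viability on the same plate gave CC50; SI = CC50/EC.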

Series [2] has as its system Hepatitis B virus. Briefly: Antiviral activity against Hepatitis B virus ayw1 infected in human HepG2 2.2.15 cells assessed as reduction in viral DNA replication preincubated for 3 days followed by media replacement and measured 6 days after first dose by q-PCR assay. The settings on record: ayw1, HepG2 2.2.15, 144 h.
Series [3] is described as follows: Selectivity index, ratio of CC50 for cytotoxicity against human HepG2 2.2.15 cells to EC50 for antiviral activity against Hepatitis B virus ayw1 infected in human HepG2 2.2.15 cells. In kind it is toxicity, cell-based. The following applies: read-out: Ratio CC50/EC50. The procedure, abridged:
as §1

The nature of series [4]: Cytotoxicity against human HepG2 2.2.15 cells assessed as reduction in cell viability by MTS assay. The series is classed as toxicity, cell-based. An outline of the steps:
as §1
(Tetrazolium assays rely on reduction of a dye to a coloured formazan, in cell work by metabolically active cells.)

For series [5], the system named is Hepatitis B virus. Briefly: Antiviral activity against Hepatitis B virus ayw1 infected in human HepG2 2.2.15 cells assessed as reduction in viral DNA replication preincubated for 3 days followed by media replacement and measured after 6 days by q-PCR assay. In kind it is functional, organism-based. The settings on record: ayw1, HepG2 2.2.15. An outline of the steps:
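HepG2 2.2.15 cells at 1.5 × 10^4 cells/well in DMEM with 2% FBS and 380 μg/mL G418, treated after 16-24 h at several concentrations in triplicate. Compound medium renewed on day 3. Supernatant taken on day 6, pronase-treated, and extracellular HBV DNA measured by TaqMan qPCR against a purified HBV DNA standard curve. EC50 and EC90 taken from the DNA reduction. Lamivudine served as positive control and medium alone as virus control.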

For series [6], the system named is Hepatitis B virus. The experiment in a line: Antiviral activity against Hepatitis B virus infected in human HepDES19 cells assessed as reduction in viral DNA replication measured after 3 days by q-PCR assay. The series is classed as functional, organism-based. An outline of the steps:
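HepDES19, a HepG2 derivative with a tetracycline-repressible HBV cassette, was induced to replicate HBV by tetracycline withdrawal. Cells were exposed to compound for 3 days. Replication was measured by strand-preferential qPCR.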

Series [7] is described as follows: Cytotoxicity against human HepDES19 cells assessed as reduction in cell viability incubated for 72 hrs by MTS assay. The series is classed as toxicity, cell-based. The following applies: for CC50 at 72 h: HepDES19 cells. An outline of the steps:
(§2)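 HepDES19 (HepG2-derived, tetracycline-repressible HBV cassette) cells were induced to replicate HBV by tetracycline withdrawal and exposed to compound for 3 days. Replication was read by strand-preferential qPCR; cytotoxicity by MTS assay.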

The nature of series [8]: Selectivity index, ratio of CC50 for cytotoxicity against human HepDES19 cells to EC50 for antiviral activity against Hepatitis B virus infected in human HepDES19 cells. In kind it is toxicity, cell-based. The following applies: for selectivity ratio: HepDES19 cells, read-out: Ratio CC50/EC50. The procedure, abridged:
as §2

Series [9] concerns Hepatitis B virus. The experiment in a line: Antiviral activity against Hepatitis B virus infected in human HepDES19 cells assessed as reduction in capsid accumulation by measuring intracellular HBV nucleocapsid level after 5 days by agarose gel electrophoresis-based assay. The series is classed as functional, organism-based. The settings on record: time 5.0 day. The procedure, abridged:
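HepDES19 cells replicating HBV were treated for 5 days. They were lysed in 10mM Tris pH 7.4, 1% Tween 20 and 150mM NaCl with protease inhibitors. Lysates were digested with micrococcal nuclease plus 10mM CaCl2 (final), normalised for protein by Bradford, and run on native agarose gels. Gels were capillary-blotted to nitrocellulose and probed with anti-HBcAg and an AP-conjugated secondary with BCIP/NBT. Bands were quantified by densitometry.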

[10] abbreviates: Hepatitis B virus, HepDES19, 72 h.

In the case of `Nc1ccn([C@@H]2CS[C@H](CO)O2)c(=O)n1` [LAMIVUDINE], the selectivity ratio in [1] was over 4; in series [3], over 113. In addition, the EC90 in the series with Hepatitis B virus [2] came out at 0.541 µM. Moreover, in series [4], the CC50 is over 2 µM. The EC50 in the series with Hepatitis B virus [5] came out at 0.018 µM.

Consider `Cc1nc(N2CCC[N+]3(CC2)CC[N+]2(CCCNCC2)CC3)c([N+](=O)[O-])c(N2CCC[N+]3(CC2)CC[N+]2(CCCNCC2)CC3)n1` (configuration not stated), for which the EC50 in the series with Hepatitis B virus [6] (setting [10]) is 5.3 µM. Further, the CC50 at 72 h in [7] amounted to 100 µM. Moreover, the selectivity ratio in series [8] was found to be 19.

For `O=Cc1c(N2CC[N+]3(CCC[N+]4(CCNCC4)CC3)CC2)nc(-c2ccccc2)nc1N1CC[N+]2(CCC[N+]3(CCNCC3)CC2)CC1`, the EC50 in the series on Hepatitis B virus [6] (setting [10]) came out at 48 µM. Moreover, the CC50 at 72 h in [7] was 88 µM. In addition, in series [8], the selectivity ratio worked out at 1.8.

As to `Nc1c(N2CC[N+]3(CCC[N+]4(CCNCC4)CC3)CC2)ncnc1N1CC[N+]2(CCC[N+]3(CCNCC3)CC2)CC1`, the concentration giving a half-maximal response (EC50) in the series on Hepatitis B virus [6] (setting [10]) and with Hepatitis B virus [5] was 22 µM each time. Besides, the selectivity ratio is over 1 in series [1], over 5 in series [3] and 4.5 in series [8]. The EC90 in the series with Hepatitis B virus [2] stood at 78.1 µM. Besides, the CC50 in series [4] is over 100 µM. Further, the CC50 at 72 h in series [7] was 100 µM.

As for `Clc1nc(N2CCC[N+]3(CC2)CC[N+]2(CCCNCC2)CC3)nc(N2CCC[N+]3(CC2)CC[N+]2(CCCNCC2)CC3)n1.[Br-].[Br-].[Br-].[Br-]` (configuration not stated), the EC50 with Hepatitis B virus [6] (hepdes19) was found to be 7.5 µM. In addition, the CC50 at 72 h in series [7] was 99 µM. Also, the “Ratio CC50/EC50” value in series [8] is on record as 13.

As for `O=[N+]([O-])c1c(N2CCC[N+]3(CC2)CC[N+]2(CCCNCC2)CC3)ncnc1N1CCC[N+]2(CC1)CC[N+]1(CCCNCC1)CC2` (configuration not stated), the EC50 in the series with Hepatitis B virus [6] (setting [10]) was 9 µM. Moreover, in series [7], the CC50 at 72 h was determined as 100 µM. Besides, in series [8], the selectivity ratio was determined as 11.

As to `O=Cc1c(N2CC[N+]3(CC2)CC[N+]2(CCNCC2)CC3)nc(-c2ccccc2)nc1N1CC[N+]2(CC1)CC[N+]1(CCNCC1)CC2`, the EC50 in the series with Hepatitis B virus [6] (setting [10]) is 2.1 µM; in the series on Hepatitis B virus [5] it was 2.13 µM. In addition, the selectivity ratio in [1] is over 4; in series [3], over 47; in [8], 41. In the series on Hepatitis B virus [2], the EC90 is 26.5 µM. In series [4], the CC50 is over 100 µM. Moreover, the CC50 at 72 h in [7] was found to be 86 µM.

Take `Cc1nc(N2CC[N+]3(CC2)CC[N+]2(CCNCC2)CC3)c(N)c(N2CC[N+]3(CC2)CC[N+]2(CCNCC2)CC3)n1`: the results for the EC50 with Hepatitis B virus [6] (setting [10]) and in the series on Hepatitis B virus [5] were 0.7 µM and 1.86 µM, respectively. Also, the selectivity ratio in series [1] is over 6; in series [3] it was over 54; in series [8], 143. The EC90 in the series on Hepatitis B virus [2] worked out at 15.7 µM. Besides, in [4], the CC50 is over 100 µM. Moreover, in series [7], the CC50 at 72 h amounted to 100 µM.

For the compound `Clc1nc(N2CCC[N+]3(CC2)CC[N+]2(CCCNCC2)CC3)nc(N2CCC[N+]3(CC2)CC[N+]2(CCCNCC2)CC3)n1` (configuration not stated), the result with Hepatitis B virus [9] was Active.

As to `O=Cc1c(N2CCC[N+]3(CC2)CC[N+]2(CCCNCC2)CC3)nc(-c2ccccc2)nc1N1CCC[N+]2(CC1)CC[N+]1(CCCNCC1)CC2` (configuration not stated), the EC50 in the series on Hepatitis B virus [6] (setting [10]) is 11 µM. For the same compound, the CC50 at 72 h in series [7] was 92 µM. For the same compound, the selectivity ratio in [8] amounted to 8.4.

For the compound `Cc1nc(N2CC[N+]3(CCC[N+]4(CCNCC4)CC3)CC2)c([N+](=O)[O-])c(N2CC[N+]3(CCC[N+]4(CCNCC4)CC3)CC2)n1`, in the series with Hepatitis B virus [9], the outcome was Active. In addition, the EC50 in the series with Hepatitis B virus [6] (setting [10]) amounted to 6.5 µM; with Hepatitis B virus [5], 6.53 µM. Besides, the selectivity ratio in [1] is over 2; in series [3], over 15; in series [8], 15. Besides, the EC90 in the series with Hepatitis B virus [2] was 58.1 µM. Also, the CC50 in [4] was over 100 µM. Also, the CC50 at 72 h in series [7] worked out at 100 µM.

`O=[N+]([O-])c1c(N2CC[N+]3(CCC[N+]4(CCNCC4)CC3)CC2)ncnc1N1CC[N+]2(CCC[N+]3(CCNCC3)CC2)CC1`: the EC50 in the series on Hepatitis B virus [6] (setting [10]) turned out to be 9 µM. Moreover, in series [7], the 50% cytotoxic concentration (CC50) at 72 h is 100 µM. Moreover, the selectivity ratio in series [8] worked out at 11.

Consider `O=Cc1c(O)nc(N2CC[N+]3(CCC[N+]4(CCNCC4)CC3)CC2)nc1N1CC[N+]2(CCC[N+]3(CCNCC3)CC2)CC1`, for which the EC50 with Hepatitis B virus [6] (setting [10]) is 1 µM. Besides, the CC50 at 72 h in series [7] was 100 µM. In addition, in [8], the selectivity ratio turned out to be 100.

`Nc1c(N2CCC[N+]3(CC2)CC[N+]2(CCCNCC2)CC3)ncnc1N1CCC[N+]2(CC1)CC[N+]1(CCCNCC1)CC2` (configuration not stated): the EC50 in the series on Hepatitis B virus [6] (setting [10]) turned out to be 40 µM. For the same compound, the CC50 at 72 h in series [7] stood at 100 µM. For the same compound, the selectivity ratio in series [8] was found to be 2.5.

Take `O=Cc1c(N2CC[N+]3(CCC[N+]4(CCNCC4)CC3)CC2)ncnc1N1CC[N+]2(CCC[N+]3(CCNCC3)CC2)CC1`: in the series with Hepatitis B virus [6] (setting [10]), the EC50 was over 100 µM. In addition, the CC50 at 72 h in series [7] was found to be 100 µM. Besides, the selectivity ratio in series [8] was under 1.

Regarding `O=Cc1c(N2CCC[N+]3(CC2)CC[N+]2(CCCNCC2)CC3)ncnc1N1CCC[N+]2(CC1)CC[N+]1(CCCNCC1)CC2` (configuration not stated), the EC50 in the series on Hepatitis B virus [6] (setting [10]) was over 100 µM. Moreover, in series [7], the CC50 at 72 h was 100 µM. Also, the selectivity ratio in series [8] is under 1.

Consider `Cl.Cl.Clc1nc(N2CCC[N+]3(CC2)CC[N+]2(CCCNCC2)CC3)nc(N2CCC[N+]3(CC2)CC[N+]2(CCCNCC2)CC3)n1.[Br-].[Br-].[Br-].[Br-]` (configuration not stated), for which, in the series with Hepatitis B virus [6] (hepdes19), the EC50 is over 100 µM. Moreover, the cytotoxic concentration (CC50) in [7] (hepdes19, 72 h, 72 h) came out at 67 µM. For the same compound, in series [8], the “Ratio CC50/EC50” value came to 0.67.
